Data taken from the array DNA melting data of Ke et al. (doi:10.1101/2024.01.08.574731).

Legend:
[1] = melting temperature; fluorescence melt of hairpins on a sequencing array, two-state fit, raised by 9.35 °C to match UV melts; conditions: sodium 0.088 M
Procedure, shortened: (§1)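 Cy3 fluorescence of library hairpins on a sequenced MiSeq flow cell, with annealed Cy3 and quencher oligos, was imaged in 50 mM Na-HEPES pH 8.0, 25 mM NaCl in 2.5 °C steps up to 60 °C. Signals were normalised to pre-quench Cy3 and to control variants. Melting temperature and folding enthalpy came from bootstrapped two-state fits, inverse-variance combined over four replicates. Fitted temperatures were raised by 9.35 °C to match UV melts.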

[2] = folding enthalpy; higher = less favourable; fluorescence melt of hairpins on a sequencing array, two-state fit; conditions: sodium 0.088 M
Procedure, shortened: as §1

Which results are given for GTCCACGGAAACATGGAC (((((.(....).)))))?
Tm [1]: 43.2 °C; folding enthalpy [2]: -25.5 kcal/mol

Which Tm [1] does the source give for GTCCAGCGAAAGCTGAC (((.(((....)))))) here?
The Tm was 46.4 °C.

And the folding enthalpy [2]?
The folding enthalpy was -11.4 kcal/mol.

Which Tm [1] does the source give for GTCCAGGAAACTGGAC ((((((....)))))) here?
The Tm was 62.4 °C.

What about the folding enthalpy [2] of the same sequence?
Its folding enthalpy is -34 kcal/mol.

Which Tm [1] does the source give for GTCCATCCGAAAGGAGAC (((..(((....)))))) here?
Its Tm is 24.8 °C.

What about the folding enthalpy [2] of the same sequence?
The folding enthalpy was -14.8 kcal/mol.

Which Tm [1] does the source give for GTCCATGGAAACATGAAC ((.((((....)))).)) here?
The Tm was 36.4 °C.

And the folding enthalpy [2]?
Its folding enthalpy is -18.5 kcal/mol.

For GTCCCACGAAAGTGCGAC (((.(((....))).))), which Tm [1] is on record?
The Tm was 46.5 °C.

What about the folding enthalpy [2] of the same sequence?
The folding enthalpy was -24.9 kcal/mol.

Which Tm [1] does the source give for GTCCCACGAAAGTGTGAC (((.(((....))).))) here?
The Tm was 50.4 °C.

And the folding enthalpy [2]?
The folding enthalpy was -33 kcal/mol.

What does the source list for GTCCCAGGAAACTAGGAC ((((.((....)).))))?
Tm [1]: 35.9 °C; folding enthalpy [2]: -21.5 kcal/mol

With GTCCCCGAAAGGGCCGAC ((((((....)))..))) as the sequence, how does the Tm [1] read?
The Tm was 33 °C.

What about the folding enthalpy [2] of the same sequence?
The folding enthalpy was -12.1 kcal/mol.

What does the source list for GTCCCCGAAAGGGCGAC ((((((....))).)))?
Tm [1]: 52.7 °C; folding enthalpy [2]: -20.8 kcal/mol

With GTCCCCGAAAGGGCTGAC ((((((....)))..))) as the sequence, how does the Tm [1] read?
The Tm was 34.8 °C.

And the folding enthalpy [2]?
Its folding enthalpy is -11.7 kcal/mol.

For GTCCCCGAAAGGGGTGAC ((((((....)))..))), which Tm [1] is on record?
The Tm was 45 °C.

What about the folding enthalpy [2] of the same sequence?
The folding enthalpy was -8.1 kcal/mol.

Which results are given for GTCCCGCGAAAGCGCGAC (((.(((....))).)))?
Tm [1]: 49.5 °C; folding enthalpy [2]: -21.4 kcal/mol

What does the source list for GTCCCGGGAAACCGAGAC (((.(((....))).)))?
Tm [1]: 46.3 °C; folding enthalpy [2]: -25.8 kcal/mol

For GTCCCTCCGAAAGGAGAC (((..(((....)))))), which Tm [1] is on record?
The Tm was 26.4 °C.

And the folding enthalpy [2]?
The folding enthalpy was -9.1 kcal/mol.

What does the source list for GTCCCTCGAAAGAGGAC (((.(((....))))))?
Tm [1]: 51.3 °C; folding enthalpy [2]: -14 kcal/mol

With GTCCCTGGAAACAGAGAC (((.(((....))).))) as the sequence, how does the Tm [1] read?
Its Tm is 36.3 °C.

What about the folding enthalpy [2] of the same sequence?
Its folding enthalpy is -28.4 kcal/mol.

Which results are given for GTCCGAGCGAAAGCTGAC (((..(((....))))))?
Tm [1]: 37.2 °C; folding enthalpy [2]: -14.5 kcal/mol

What does the source list for GTCCGCGAAAGCGACGAC ((((((....)))..)))?
Tm [1]: 57.6 °C; folding enthalpy [2]: -14 kcal/mol

For GTCCGCGAAAGCGAGGAC ((((((....)))..))), which Tm [1] is on record?
The Tm was 54.9 °C.

And the folding enthalpy [2]?
The folding enthalpy was -21 kcal/mol.

What does the source list for GTCCGGGGAAACCCGAAC ((.((((....)))).))?
Tm [1]: 44.2 °C; folding enthalpy [2]: -18.5 kcal/mol

With GTCCGGGGAAACCTGGAC ((((.((....)).)))) as the sequence, how does the Tm [1] read?
The Tm was 55.5 °C.

And the folding enthalpy [2]?
The folding enthalpy was -36.6 kcal/mol.

Which results are given for GTCCGTGGAAACACAGAC (((.(((....))).)))?
Tm [1]: 40.5 °C; folding enthalpy [2]: -28.2 kcal/mol

Which results are given for GTCCGTGGAAACACGGGC (.(((((....))))).)?
Tm [1]: 63.8 °C; folding enthalpy [2]: -24.1 kcal/mol

For GTCCTACGAAAGTATGAC (((.(((....))).))), which Tm [1] is on record?
Its Tm is 41.9 °C.

What about the folding enthalpy [2] of the same sequence?
The folding enthalpy was -32.3 kcal/mol.

Which Tm [1] does the source give for GTCCTAGAAATAGGAC ((((((....)))))) here?
Its Tm is 50.6 °C.

And the folding enthalpy [2]?
Its folding enthalpy is -36.6 kcal/mol.

With GTCCTAGGAAACTAGGGC (.(((((....))))).) as the sequence, how does the Tm [1] read?
Its Tm is 49.4 °C.

And the folding enthalpy [2]?
The folding enthalpy was -32.9 kcal/mol.

What does the source list for GTCCTCCCGAAAGGGGAC (((..(((....))))))?
Tm [1]: 44.8 °C; folding enthalpy [2]: -14.3 kcal/mol

For GTCCTCCGAAAGGAAGAC (((.(((....))).))), which Tm [1] is on record?
The Tm was 43.9 °C.

And the folding enthalpy [2]?
The folding enthalpy was -27.5 kcal/mol.

For GTCCTCGAAAGAGAGAC ((((((....))).))), which Tm [1] is on record?
The Tm was 46.6 °C.

And the folding enthalpy [2]?
The folding enthalpy was -20.2 kcal/mol.

What does the source list for GTCCTCGAAAGAGCAGAC ((((((....)))..)))?
Tm [1]: 30.1 °C; folding enthalpy [2]: -19.8 kcal/mol

What does the source list for GTCCTCGAAAGAGCCGAC ((((((....)))..)))?
Tm [1]: 26.7 °C; folding enthalpy [2]: -12.4 kcal/mol

Which results are given for GTCCTCGAAAGAGGGAC ((((((....))).)))?
Tm [1]: 53.9 °C; folding enthalpy [2]: -15.7 kcal/mol

With GTCCTCGCGAAAGCGGAC (((..(((....)))))) as the sequence, how does the Tm [1] read?
Its Tm is 43.7 °C.

What about the folding enthalpy [2] of the same sequence?
Its folding enthalpy is -12.7 kcal/mol.

For GTCCTGCGAAAGCAGAC (((.(((....)))))), which Tm [1] is on record?
Its Tm is 47.4 °C.

What about the folding enthalpy [2] of the same sequence?
Its folding enthalpy is -12.1 kcal/mol.

Which results are given for GTCCTGGCGAAAGCCGAC (((..(((....))))))?
Tm [1]: 32.9 °C; folding enthalpy [2]: -9.43 kcal/mol

For GTCCTGGGAAACTAGGGC (.(((.(....).))).), which Tm [1] is on record?
Its Tm is 40 °C.

What about the folding enthalpy [2] of the same sequence?
The folding enthalpy was -28.8 kcal/mol.

Which results are given for GTCCTTCGAAAGAAAGAC (((.(((....))).)))?
Tm [1]: 34.4 °C; folding enthalpy [2]: -19.1 kcal/mol

Which results are given for GTCCTTCGAAAGAATGAC (((.(((....))).)))?
Tm [1]: 39.2 °C; folding enthalpy [2]: -30.3 kcal/mol

For GTCCTTGGAAACAAGAAC ((.((((....)))).)), which Tm [1] is on record?
Its Tm is 30.5 °C.

What about the folding enthalpy [2] of the same sequence?
Its folding enthalpy is -14.2 kcal/mol.

What does the source list for GTCGAAGGAAACCTCGAC (((((.(....).)))))?
Tm [1]: 48 °C; folding enthalpy [2]: -31.8 kcal/mol

What does the source list for GTCGAATCGAAAGATGAC (((..(((....))))))?
Tm [1]: 32.6 °C; folding enthalpy [2]: -19.9 kcal/mol

What does the source list for GTCGACCCGAAAGGGGAC (((..(((....))))))?
Tm [1]: 40 °C; folding enthalpy [2]: -13.4 kcal/mol

With GTCGACCGAAAGGTAGAC (((.(((....))).))) as the sequence, how does the Tm [1] read?
Its Tm is 59.8 °C.

What about the folding enthalpy [2] of the same sequence?
The folding enthalpy was -36.4 kcal/mol.

With GTCGACCGAAAGGTGAC (((.(((....)))))) as the sequence, how does the Tm [1] read?
The Tm was 51.8 °C.

And the folding enthalpy [2]?
The folding enthalpy was -22.4 kcal/mol.
